Measurements as given in ChEMBL document CHEMBL4622988, “Elucidation of Mechanism for Ligand Efficacy at Leukotriene B4 Receptor 2 (BLT2)” (ACS Med Chem Lett, 2020).
The source made the active and inactive calls. The rule behind the calls is not given here.

How the values were obtained:
CHO-K1 [1] = test: Agonist activity at HA-epitope tagged human BLT2 Y271A mutant expressed in CHOK1 cells assessed as induction of chemotactic motility at 100 nM incubated for 2 hrs by hematoxylin and eosin staining based optical microscopic method; assay type: cell-based
Procedure, shortened: (§1)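 CHO cells were transfected with wild-type BLT2, the Y271A mutant or the Y271A/N275A double mutant, then exposed to agonist to induce chemotactic motility. Migrating cells were fixed and stained with hematoxylin/eosin for counting.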

[2] = target: T1, Leukotriene B4 receptor 2 (Homo sapiens) (UniProt Q9NPC1); test: Agonist activity at HA-epitope tagged human BLT2 expressed in CHOK1 cells assessed as induction of chemotactic motility at 100 nM incubated for 2 hrs by hematoxylin and eosin staining based optical microscopic method; assay type: cell-based; settings: CHO-K1; procedure, shortened: as §1
T1 sequence (whole entry): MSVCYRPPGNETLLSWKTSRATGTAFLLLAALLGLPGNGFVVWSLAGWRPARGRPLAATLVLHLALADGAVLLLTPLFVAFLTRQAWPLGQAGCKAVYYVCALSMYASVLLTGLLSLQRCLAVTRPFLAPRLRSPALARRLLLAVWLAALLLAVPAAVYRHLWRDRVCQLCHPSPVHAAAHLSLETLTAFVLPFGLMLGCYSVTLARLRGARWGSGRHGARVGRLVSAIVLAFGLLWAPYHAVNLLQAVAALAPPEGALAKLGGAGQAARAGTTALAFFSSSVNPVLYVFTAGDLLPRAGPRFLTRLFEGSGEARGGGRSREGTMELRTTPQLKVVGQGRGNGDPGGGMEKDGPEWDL

CHO-K1 [3] = test: Agonist activity at HA-epitope tagged human BLT2 Y271A/N275A double mutant expressed in CHOK1 cells assessed as induction of chemotactic motility at 100 nM incubated for 2 hrs by hematoxylin and eosin staining based optical microscopic method; assay type: cell-based; procedure, shortened: as §1
[4] = target: T2, Leukotriene B4 receptor 2 (Homo sapiens, UniProt Q9NPC1); test: Displacement of [3H]LTB4 from HA-epitope tagged human BLT2 expressed in CHOK1 cells incubated for 60 mins by liquid scintillation counting method; assay type: cell-based, CHO-K1
T2 sequence (Q9NPC1 whole entry): T1 sequence (whole entry)
Procedure, shortened: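 Competition binding: test ligand competed with 3H-LTB4 for binding to membranes prepared from cells expressing BLT2.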

CHO-K1 [5] = test: Agonist activity at HA-epitope tagged human BLT2 Y271A mutant expressed in CHOK1 cells assessed as induction of chemotactic motility at 300 nM incubated for 2 hrs by hematoxylin and eosin staining based optical microscopic method; assay type: cell-based; procedure, shortened: as §1
CHO-K1 [6] = test: Agonist activity at HA-epitope tagged human BLT2 Y271A/N275A double mutant expressed in CHOK1 cells assessed as induction of chemotactic motility at 300 nM incubated for 2 hrs by hematoxylin and eosin staining based optical microscopic method; assay type: cell-based; procedure, shortened: as §1
[7] = target: T1, Leukotriene B4 receptor 2 (Homo sapiens); test: Agonist activity at HA-epitope tagged human BLT2 expressed in CHOK1 cells assessed as induction of chemotactic motility at 300 nM incubated for 2 hrs by hematoxylin and eosin staining based optical microscopic method; assay type: cell-based; settings: CHO-K1; procedure, shortened: as §1

Kd ([4]; cho-k1)	Kd ([4]; read-out: Kd) [nM]	SMILES	Activity (CHO-K1 [1])	Activity [2]	Activity (CHO-K1 [3])	Activity (CHO-K1 [5])	Activity (CHO-K1 [6])	Activity [7]
–	–	CCCCC[C@H](O)/C=C/C=C/C/C=C\CCCC(=O)O	inactive	Active	inactive	–	–	–
Not Active	–	CCCCC(=O)N(Cc1ccc(-c2ccccc2C)cc1)c1ccccc1	–	–	–	–	–	–
–	14.7	CCCCC(=O)N(Cc1ccc(-c2ccccc2C(=O)O)cc1)c1ccccc1	inactive	Active	inactive	–	–	–
–	–	CCCCC/C=C\C[C@H](O)/C=C/C=C\C/C=C\CCCC(=O)O	–	–	–	Active	inactive	Active
–	–	CCCCC/C=C\C[C@@H](O)/C=C/C=C/C=C\[C@@H](O)CCCC(=O)O	–	–	–	Active	inactive	Active
